Test results taken from PMC3361572 (Chemistry & biology, 2012).

What was measured:
FAAH [1] = target: T1, FAAH (Mus musculus, UniProt O08914); assay: competitive ABPP, mouse brain membrane proteome; type: biochemical
T1 sequence (O08914 1-579): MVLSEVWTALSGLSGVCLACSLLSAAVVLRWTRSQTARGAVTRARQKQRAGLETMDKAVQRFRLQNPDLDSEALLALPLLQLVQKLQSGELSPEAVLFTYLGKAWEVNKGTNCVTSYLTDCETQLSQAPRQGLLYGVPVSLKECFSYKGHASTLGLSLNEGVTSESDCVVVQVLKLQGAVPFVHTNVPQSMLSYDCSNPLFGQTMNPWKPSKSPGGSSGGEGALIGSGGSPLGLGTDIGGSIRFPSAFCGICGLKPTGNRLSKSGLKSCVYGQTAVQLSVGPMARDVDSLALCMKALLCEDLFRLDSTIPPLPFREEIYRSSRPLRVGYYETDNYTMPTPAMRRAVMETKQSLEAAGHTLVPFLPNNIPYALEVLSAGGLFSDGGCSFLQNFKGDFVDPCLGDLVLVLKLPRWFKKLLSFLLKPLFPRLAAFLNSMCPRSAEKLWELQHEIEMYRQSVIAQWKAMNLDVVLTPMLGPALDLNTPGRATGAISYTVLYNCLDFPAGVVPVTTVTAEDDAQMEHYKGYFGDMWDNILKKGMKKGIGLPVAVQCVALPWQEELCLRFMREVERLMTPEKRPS
Summary of the method: (§1)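 Brain (mouse or rat) or mouse lung proteomes were preincubated with the test compound, then treated with the serine hydrolase probe FP-Rh. Samples were separated by SDS-PAGE and read by in-gel fluorescence scanning. Inhibition was taken as reduced FP-Rh labelling of MAGL, ABHD6, FAAH or CES bands, and IC50 values were calculated from quantified gel bands. Three independent experiments.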

MAGL [2] = target: T2, MAGL (Rattus norvegicus, UniProt Q8R431); assay: competitive ABPP, rat brain membrane proteome; type: biochemical; conditions: read-out: IC50 (95% CI), rat MAGL; competitive ABPP, rat brain membrane proteome
T2 sequence (Q8R431 1-303): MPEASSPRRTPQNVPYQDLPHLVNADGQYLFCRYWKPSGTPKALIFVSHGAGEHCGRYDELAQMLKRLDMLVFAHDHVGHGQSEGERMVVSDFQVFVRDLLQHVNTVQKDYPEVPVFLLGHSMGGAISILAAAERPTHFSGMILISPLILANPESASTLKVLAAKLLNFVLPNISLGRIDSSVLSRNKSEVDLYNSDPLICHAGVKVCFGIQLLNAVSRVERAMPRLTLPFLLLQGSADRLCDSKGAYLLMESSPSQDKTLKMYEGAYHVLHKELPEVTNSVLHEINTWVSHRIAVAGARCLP
Summary of the method: as §1

FAAH [3] = target: T3, FAAH (Rattus norvegicus, UniProt P97612); assay: competitive ABPP, rat brain membrane proteome; type: biochemical; conditions: read-out: IC50 (95% CI), rat FAAH; competitive ABPP, rat brain membrane proteome
T3 sequence (P97612 1-579): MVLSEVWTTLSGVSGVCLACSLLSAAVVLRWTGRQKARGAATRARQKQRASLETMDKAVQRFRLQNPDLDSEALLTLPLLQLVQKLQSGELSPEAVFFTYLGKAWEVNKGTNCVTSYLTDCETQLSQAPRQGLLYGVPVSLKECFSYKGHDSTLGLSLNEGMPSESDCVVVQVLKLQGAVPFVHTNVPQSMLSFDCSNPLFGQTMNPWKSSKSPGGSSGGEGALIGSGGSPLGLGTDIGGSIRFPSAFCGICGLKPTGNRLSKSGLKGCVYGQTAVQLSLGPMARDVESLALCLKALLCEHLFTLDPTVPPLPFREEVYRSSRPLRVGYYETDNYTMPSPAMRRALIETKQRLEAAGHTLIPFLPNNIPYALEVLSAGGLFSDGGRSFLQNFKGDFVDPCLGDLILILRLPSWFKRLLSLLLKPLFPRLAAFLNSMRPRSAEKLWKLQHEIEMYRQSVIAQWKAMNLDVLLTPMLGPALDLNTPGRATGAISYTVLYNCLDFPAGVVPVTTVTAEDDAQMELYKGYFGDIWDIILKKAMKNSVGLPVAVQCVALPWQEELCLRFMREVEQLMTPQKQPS
Summary of the method: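 Rat brain proteome pre-treated with test compound, then labelled with the serine hydrolase-directed fluorophosphonate-rhodamine (FP-Rh) activity-based probe. Proteins separated by SDS-PAGE and detected by in-gel fluorescence scanning. Inhibition scored as loss of FP-Rh labelling of the FAAH band. IC50 calculated from the gel-based ABPP data.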

hFAAH = target: T4, hFAAH (Homo sapiens, UniProt O00519); assay: competitive ABPP, proteomes of transiently transfected HEK293T cells; type: biochemical; conditions: for IC50: read-out: IC50 (95% CI), human FAAH, competitive ABPP, transfected HEK293T cell proteome
T4 sequence (O00519 1-579): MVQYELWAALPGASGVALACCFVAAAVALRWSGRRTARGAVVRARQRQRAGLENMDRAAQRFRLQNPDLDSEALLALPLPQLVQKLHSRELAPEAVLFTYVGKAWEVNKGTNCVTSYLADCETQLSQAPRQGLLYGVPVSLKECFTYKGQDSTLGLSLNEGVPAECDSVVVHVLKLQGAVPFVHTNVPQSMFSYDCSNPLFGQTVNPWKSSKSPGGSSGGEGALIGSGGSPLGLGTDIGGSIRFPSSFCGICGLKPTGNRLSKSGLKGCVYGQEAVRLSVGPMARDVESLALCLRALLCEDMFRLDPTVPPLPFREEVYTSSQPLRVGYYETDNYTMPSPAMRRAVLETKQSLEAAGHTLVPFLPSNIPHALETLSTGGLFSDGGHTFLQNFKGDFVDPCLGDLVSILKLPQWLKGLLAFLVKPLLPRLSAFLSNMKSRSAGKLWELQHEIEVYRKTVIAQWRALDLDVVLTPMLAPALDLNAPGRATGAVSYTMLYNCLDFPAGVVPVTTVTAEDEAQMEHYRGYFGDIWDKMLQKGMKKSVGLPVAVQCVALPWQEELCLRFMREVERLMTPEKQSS

[4] = test system: other rat brain serine hydrolases; assay: competitive ABPP, rat brain proteome, other serine hydrolases; type: biochemical
Summary of the method: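 Rat brain proteome was preincubated with test compound, then labelled with the serine hydrolase-directed probe FP-rhodamine. Proteins were separated by SDS-PAGE and scanned by in-gel fluorescence. Inhibition of individual serine hydrolases was scored as reduced probe labelling.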

MAGL [5] = target: T5, MAGL (Mus musculus, UniProt O35678); assay: competitive ABPP, mouse brain membrane proteome; type: biochemical; conditions: mouse brain proteome, competitive ABPP
T5 sequence (O35678 1-303): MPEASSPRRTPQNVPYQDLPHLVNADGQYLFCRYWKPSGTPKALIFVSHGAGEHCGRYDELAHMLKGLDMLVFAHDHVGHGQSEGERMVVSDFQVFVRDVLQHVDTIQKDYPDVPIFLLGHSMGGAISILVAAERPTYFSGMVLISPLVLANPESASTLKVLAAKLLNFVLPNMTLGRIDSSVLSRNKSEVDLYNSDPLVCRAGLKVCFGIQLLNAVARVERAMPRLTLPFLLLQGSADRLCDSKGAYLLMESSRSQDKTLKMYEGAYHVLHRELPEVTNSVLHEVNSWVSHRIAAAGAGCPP

hMAGL = target: T6, hMAGL (Homo sapiens, UniProt Q99685); assay: competitive ABPP, proteomes of transiently transfected HEK293T cells; type: biochemical; conditions: read-out: IC50 (95% CI), human MAGL, transfected HEK293T cell proteome
T6 sequence (Q99685 1-303): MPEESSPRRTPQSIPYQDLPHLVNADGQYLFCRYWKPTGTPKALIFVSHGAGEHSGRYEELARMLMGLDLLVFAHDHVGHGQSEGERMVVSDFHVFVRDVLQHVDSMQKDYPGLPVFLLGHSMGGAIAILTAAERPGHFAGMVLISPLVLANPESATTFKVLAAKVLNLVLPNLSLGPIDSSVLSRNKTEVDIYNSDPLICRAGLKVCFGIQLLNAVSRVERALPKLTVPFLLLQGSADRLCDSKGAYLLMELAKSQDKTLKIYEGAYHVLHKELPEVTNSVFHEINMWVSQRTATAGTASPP

FAAH [6] = target: T1, FAAH; assay: competitive ABPP of brain from inhibitor-treated mice; type: in vivo
[7] = test system: brain 2-AG, AA, AEA, PEA, OEA; assay: brain lipid profile of inhibitor-treated mice; type: in vivo, mouse; conditions: 40 mg kg^−1 p.o., six days
[8] = test system: carboxylesterase (CES) enzymes; assay: gel-based ABPP of liver, lung and spleen from inhibitor-treated mice; type: in vivo, mouse
[9] = previously noted by the authors, no reference given; cited from earlier work
[10] = no reference given; cited from earlier work

Structure (SMILES) | FAAH inhibition / cross-reactivity (gel-based ABPP) (FAAH [1]; mouse brain proteome, concentration range tested 0.001–50 μM) | IC50 (MAGL [2]) | IC50 (FAAH [3]) | IC50 (hFAAH) | additional off-target reactivity with other rat brain serine hydrolases [4] | potency for MAGL relative to FAAH (MAGL [5]) | FAAH reactivity (FAAH [1]; competitive ABPP, up to 10 μM) | IC50 (hMAGL) | cross-reactivity with hFAAH (competitive ABPP) (hFAAH; lysates of HEK293T cells transfected with hFAAH) | brain FAAH inhibition, chronic dosing (FAAH [6]; 40 mg kg^−1 p.o., six days) | inhibition of brain FAAH (FAAH [6]; highest dose tested 40 mg kg^−1 p.o., 4 h) | brain 2-AG and NAE levels, chronic dosing [7] | CES inhibition in peripheral tissues, chronic dosing ([8]; 40 mg kg^−1 p.o., six days) | reactivity with CESs in liver, lung and spleen ([8]; 1–40 mg kg^−1 p.o., 4 h) | solubility in dosing vehicle [9] | pKa [10]
CN(Cc1cccc(-c2ccncc2)c1)C(=O)OC(C(F)(F)F)C(F)(F)F [JW618] | no detectable crossreactivity with FAAH | 0.385 µM | > 50 µM | > 50 µM | did not detect any additional off-target reactivity |  |  |  |  |  |  |  |  |  |  | 
O=C(OC(C(F)(F)F)C(F)(F)F)N1CCN(Cc2cccc(Oc3ccccc3)c2)CC1 [JW642] |  | 0.014 µM | 14 µM | 20.6 µM | did not detect any additional off-target reactivity | > 1000 fold | no observable FAAH reactivity up to 10 μM | 0.0037 µM |  |  |  |  |  |  |  | 
O=C(Oc1ccc([N+](=O)[O-])cc1)N1CCC(C(O)(c2ccc3c(c2)OCO3)c2ccc3c(c2)OCO3)CC1 [JZL184, reference compound] |  | 0.262 µM | 3.57 µM | > 50 µM |  |  |  |  | no detectable cross-reactivity with FAAH up to 50 μM | not only inhibited MAGL, but also FAAH | partially inhibit FAAH | increases in both 2-AG and NAEs | several CES enzymes in peripheral tissues | significant reactivity with several CESs | limited solubility | 
OC(C(F)(F)F)C(F)(F)F [hexafluoroisopropanol] |  |  |  |  |  |  |  |  |  |  |  |  |  |  |  | ~ 9.3
